Legend:
[1] = Inhibition of Plasmodium falciparum protein farnesyltransferase by scintillation proximity assay
[2] = test system: Plasmodium falciparum; experiment: Inhibition of Plasmodium falciparum protein farnesyltransferase at 0.5 nM by scintillation proximity assay
[3] = test system: Plasmodium falciparum; experiment: Inhibition of Plasmodium falciparum protein farnesyltransferase at 5 nM by scintillation proximity assay
[4] = test system: Plasmodium falciparum; experiment: Antimalarial activity against Plasmodium falciparum K1; type: functional; details: Plasmodium falciparum, K1; read-out: ED50 (the source's name)
Method in brief: (§1)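 Asynchronous culture in type A+ erythrocytes at 0.5% parasitemia and 0.5% hematocrit, grown in RPMI-1640 with 20% heat-inactivated human A+ plasma. Compound was serially diluted from a top final 5 µM, with DMSO vehicle as 100% growth. Plates ran 48 h at 37 °C under 5% CO2/5% O2/90% N2, then [3H]-hypoxanthine (0.3 µCi) for 24 h. Filter-harvested counts were corrected for the uninfected-RBC background. ED50 by linear regression; duplicates averaged.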

[5] = biological target: Protein farnesyltransferase (Rattus norvegicus); experiment: Inhibition of protein farnesyltransferase
[6] = test system: Plasmodium falciparum; experiment: Inhibition of Plasmodium falciparum protein farnesyltransferase at 50 nM by scintillation proximity assay
[7] = test system: Plasmodium falciparum; experiment: Antimalarial activity against Plasmodium falciparum 3D7; type: functional; details: Plasmodium falciparum, 3D7; read-out: ED50 (the source's name); method in brief: as §1

IC50 [1]	inhibition [2]	inhibition [3]	EC50 [4]	IC50 [5]	inhibition [6]	EC50 [7]	Structure (SMILES)
0.6 nM	88%	36%	76 nM	7.8 nM	96%	20 nM	Cn1cncc1CN1CC(N(CC2CCN(C(=O)CC(C)(C)C)CC2)S(=O)(=O)c2ccccn2)Cc2cc(C#N)ccc21 (stereo unspecified)
7 nM	63%	20%	330 nM	16 nM	94%	150 nM	Cn1cncc1CN1CC(N(CC2CCN(C(=O)c3ccccc3)CC2)S(=O)(=O)c2ccccn2)Cc2cc(C#N)ccc21 (stereo unspecified)
–	4%	93%	100 nM	3.8 nM	100%	51 nM	Cn1cncc1CN1CC(N(Cc2ccccn2)S(=O)(=O)c2ccccn2)Cc2cc(C#N)ccc21 (stereo unspecified)
3 nM	63%	12%	690 nM	6.5 nM	95%	80 nM	CCCC(=O)N1CCC(CN(C2Cc3cc(C#N)ccc3N(Cc3cncn3C)C2)S(=O)(=O)c2ccccn2)CC1 (stereo unspecified)

Second part, the compound before the results:

Structure (SMILES)	IC50 [1]	inhibition [2]	inhibition [3]	EC50 [4]	IC50 [5]	inhibition [6]	EC50 [7]
Cn1cncc1CN1CC(N(CC(=O)NC(C)(C)C)S(=O)(=O)c2nccn2C)Cc2cc(C#N)ccc21 (stereo unspecified)	8 nM	2%	27%	3100 nM	5 nM	80%	750 nM
CCOC(=O)N1CCC(CN(C2Cc3cc(C#N)ccc3N(Cc3cncn3C)C2)S(=O)(=O)c2ccccn2)CC1 (stereo unspecified)	0.5 nM	95%	46%	40 nM	5.5 nM	100%	55 nM
Cn1cnc(S(=O)(=O)N(Cc2ccc(-n3cccn3)cc2)C2Cc3cc(C#N)ccc3N(Cc3cncn3C)C2)c1 (stereo unspecified)	0.5 nM	56%	98%	38 nM	2.6 nM	98%	42 nM
Cc1onc(-c2ccccc2)c1CN(C1Cc2cc(C#N)ccc2N(Cc2cncn2C)C1)S(=O)(=O)c1ccccn1 (stereo unspecified)	–	42%	93%	56 nM	3 nM	100%	45 nM
Cn1cnc(S(=O)(=O)N(Cc2ccc(C(=O)O)cc2)C2Cc3cc(C#N)ccc3N(Cc3cncn3C)C2)c1 (stereo unspecified)	–	0%	19%	> 5000 nM	4.8 nM	66%	> 5000 nM
Cn1cnc(S(=O)(=O)N(Cc2ccc3ccccc3c2Br)C2Cc3cc(C#N)ccc3N(Cc3cncn3C)C2)c1 (stereo unspecified)	–	0%	9%	4500 nM	1000 nM	69%	3000 nM
Cc1ccccc1CN(C1Cc2cc(C#N)ccc2N(Cc2cncn2C)C1)S(=O)(=O)c1cn(C)cn1 (stereo unspecified)	–	34%	95%	20 nM	3.4 nM	100%	55 nM
Cn1cnc(S(=O)(=O)N(CC2CCNCC2)C2Cc3cc(C#N)ccc3N(Cc3cncn3C)C2)c1 (stereo unspecified)	–	0%	6%	> 5000 nM	105 nM	65%	> 5000 nM
CC(C)COC(=O)N1CCC(CN(C2Cc3cc(C#N)ccc3N(Cc3cncn3C)C2)S(=O)(=O)c2ccccn2)CC1 (stereo unspecified)	1.4 nM	88%	12%	62 nM	25 nM	100%	62 nM
Cn1cncc1CN1CC(N(CCn2cccc2)S(=O)(=O)c2ccccn2)Cc2cc(C#N)ccc21 (stereo unspecified)	–	74%	96%	10 nM	1.7 nM	99%	17 nM
